Reference: PMC9939367 (Acta Pharmaceutica Sinica. B, 2022)
“And” between values parts separate entries of the source, which are not always exact repeats. Identical values can stand only once.

What was measured:
mice = conditions: repeated b.i.d. administration for 10 days in mice; cited from earlier work
S1R (σ1R) = S1R (σ1R) (Cavia porcellus, UniProt Q60492); assay: [3H]; assay type: binding; conditions: guinea pig brain membranes, 1 mmol/L DPH
[1] = Plasma and brain pharmacokinetics, 3 mg/kg i.p. single dose; assay type: in vivo; conditions: rat
Summary of the method: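 Male Wistar rats got a single 3 mg/kg i.p. dose: 48 rats, 8 sampling points, 6 per point. Blood went into heparinized tubes and was centrifuged 4 °C, 3700 × g, 10 min. Brains were homogenized in DPBS (1:5 w/w). After acetonitrile protein precipitation, LC–MS/MS quantified drug (LOQ 1 ng/mL plasma, 2 ng/g brain). AUC, Cmax, Tmax and t1/2 came from non-compartmental analysis. Brain-to-plasma ratio = AUC brain/AUC plasma.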

male Wistar rats [2] = assay type: in vivo, rat; conditions: 3 mg/kg i.p.
Summary of the method: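 Male Wistar rats received i.p. vehicle (0.5% hydroxypropyl methylcellulose) or test compound, dose groups n = 7–10. The read-out 20 min after dosing was paw-pressure PPT, tail-flick TFL, or von Frey PWT in carrageenan-, MIA- and SNI-induced pain models. Dose–response curves were fitted to a four-parameter logistic (variable slope) by least-squares non-linear fitting. Efficacy at 3 mg/kg i.p. was calculated from each model's curve.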

male Wistar rats [3] = assay: Intestinal transit inhibition; assay type: in vivo, rat
[4] = test system: male ferrets (Mustela putorius furo); assay: Proemetic response in ferrets; conditions: for emetic response (retching and vomiting, words) / nausea-like global score: 4 h observation
[5] = Plasma pharmacokinetics in ferrets, single i.p. dose; assay type: in vivo, ferret
Summary of the method: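 Male ferrets received a single i.p. dose of 0.5 or 1 mg/kg. Serial blood was drawn via carotid catheter at predose, 5, 15, 30 min and 1, 2, 4, 7, 24 h. Samples went into heparinized tubes and were spun 4 °C, 3700 × g, 10 min. Plasma was acetonitrile-precipitated and measured by LC–MS/MS (LOQ 1 ng/mL). AUC and Cmax came from non-compartmental analysis.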

human MOR [6] = target: T1, human MOR (Homo sapiens, UniProt P35372); assay type: cell-based
T1 sequence (P35372 whole entry): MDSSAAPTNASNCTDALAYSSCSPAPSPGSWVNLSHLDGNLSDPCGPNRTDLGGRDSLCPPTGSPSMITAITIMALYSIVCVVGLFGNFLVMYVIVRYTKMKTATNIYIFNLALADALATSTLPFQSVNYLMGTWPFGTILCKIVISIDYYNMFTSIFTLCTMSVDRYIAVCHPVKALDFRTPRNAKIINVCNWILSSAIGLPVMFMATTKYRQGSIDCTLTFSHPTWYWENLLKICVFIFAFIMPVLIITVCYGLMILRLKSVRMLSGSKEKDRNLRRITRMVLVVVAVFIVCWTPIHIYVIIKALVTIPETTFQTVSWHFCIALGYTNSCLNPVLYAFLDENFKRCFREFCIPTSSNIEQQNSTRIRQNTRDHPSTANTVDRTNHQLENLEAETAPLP

[7] = more than 180 targets; cited from earlier work
human S1R = conditions: read-out: In vitro binding affinity (Ki), S1R; cited from earlier work
male Wistar rats [8] = assay: MIA-induced osteoarthritis pain, acute treatment, mechanical allodynia; assay type: in vivo, rat; conditions: for maximal effect, MIA mechanical allodynia: single i.p., ipsilateral paw
male Wistar rats [9] = assay: Spared nerve injury; assay type: in vivo, rat; conditions: for maximal effect, SNI mechanical allodynia: single i.p., ipsilateral paw
human MOR [10] = target: T1, human MOR; assay type: cell-based; remark: listed apart in the source
male Wistar rats [11] = assay: Paw pressure test; assay type: in vivo, rat; conditions: for maximal efficacy, paw pressure: single i.p.
male Wistar rats [12] = assay: Carrageenan-induced acute inflammatory pain, mechanical allodynia; assay type: in vivo, rat; conditions: for maximal effect, carrageenan mechanical allodynia: single i.p., ipsilateral paw
MOR = MOR (Rattus norvegicus, UniProt P33535); assay: Brain MOR occupancy, ex vivo autoradiography with [3H]-DAMGO; assay type: in vivo; conditions: ip, read-out: MOR occupancy, average, 3 mg/kg i.p.
MOR, sequence (P33535 whole entry): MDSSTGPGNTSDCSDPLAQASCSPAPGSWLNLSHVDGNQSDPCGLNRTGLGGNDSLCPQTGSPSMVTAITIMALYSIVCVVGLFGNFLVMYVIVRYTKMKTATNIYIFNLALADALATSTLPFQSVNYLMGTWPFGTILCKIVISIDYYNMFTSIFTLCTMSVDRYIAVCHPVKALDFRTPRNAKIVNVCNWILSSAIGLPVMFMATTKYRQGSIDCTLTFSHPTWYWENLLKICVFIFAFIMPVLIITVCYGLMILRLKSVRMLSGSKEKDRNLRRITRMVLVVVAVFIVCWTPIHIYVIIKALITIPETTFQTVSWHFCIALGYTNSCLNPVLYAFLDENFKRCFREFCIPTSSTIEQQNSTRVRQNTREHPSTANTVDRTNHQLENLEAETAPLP

[13] = Plasma levels in the MIA study, repeated b.i.d. s.c. dosing; assay type: in vivo, rat
Summary of the method: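 MIA-injected male Wistar rats (n = 5/group) received 0.5, 1.5 or 3 mg/kg s.c. b.i.d. for 28 days, starting 14 days post-MIA. Caudal-vein blood was drawn on Day 1 (first dose) and Day 28 (last dose), 35–40 min post-dose, right after von Frey testing. Samples went into K2-EDTA tubes and were spun 4 °C, 3700 × g, 10 min. Acetonitrile precipitation preceded LC–MS/MS (LOQ 1 ng/mL). Values are mean ± SEM.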

male Wistar rats [14] = assay: Tail-flick test; assay type: in vivo, rat; conditions: for maximal effect, tail flick: single i.p.
male Wistar rats [15] = assay: Whole body plethysmography; assay type: in vivo, rat
human MOR [16] = conditions: read-out: In vitro binding affinity (Ki), MOR; cited from earlier work
S1R = S1R (Rattus norvegicus, UniProt Q9R0C9); assay: Brain S1R occupancy, ex vivo autoradiography with [3H]-; assay type: in vivo; conditions: morphine 10 mg/kg, oxycodone 3 mg/kg i.p., 30 min
S1R, sequence (Q9R0C9 whole entry): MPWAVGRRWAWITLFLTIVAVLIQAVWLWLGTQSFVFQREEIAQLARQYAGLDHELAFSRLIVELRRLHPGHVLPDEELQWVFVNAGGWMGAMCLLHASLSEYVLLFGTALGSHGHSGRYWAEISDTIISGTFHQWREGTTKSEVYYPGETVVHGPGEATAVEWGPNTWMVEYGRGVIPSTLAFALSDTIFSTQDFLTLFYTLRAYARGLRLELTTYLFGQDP

S1R (σ1R), sequence (Q60492 whole entry): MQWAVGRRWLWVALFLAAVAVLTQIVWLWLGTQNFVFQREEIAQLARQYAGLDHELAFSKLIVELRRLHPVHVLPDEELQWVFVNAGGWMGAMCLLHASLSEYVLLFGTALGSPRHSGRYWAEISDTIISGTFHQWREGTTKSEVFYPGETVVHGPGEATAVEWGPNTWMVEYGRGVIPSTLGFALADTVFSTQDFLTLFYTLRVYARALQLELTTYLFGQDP

CCN1CC2(CCN(CCc3cc(F)ccc3F)CC2)O[C@H](C)C1=O [WLB-73502, (R)-9-(2,5-difluorophenethyl)-4-ethyl-2-methyl-1-oxa-4,9-diazaspiro[5.5]undecan-3-one]
naloxone-precipitated withdrawal signs (mice): not detected | Ki without DPH/Ki with DPH (S1R (σ1R)): 0.9 | Brain-to-plasma ratio (AUC brain/AUC plasma) ([1]; 3 mg/kg i.p.): 2.57 | Cmax ([1]; Wistar, brain, ip, 3 mg/kg): 982 ± 191 ng/g | Tmax ([1]; Wistar, brain, ip, 3 mg/kg, 3 mg/kg i.p.): 4.8 min | half-life ([1]; Wistar, brain, ip, 3 mg/kg, t1/2, brain, 3 mg/kg i.p.): 20.4 min | AUC(0-inf) ([1]; Wistar, plasma, ip, 3 mg/kg): 136 ± 15 ng·h/mL | Cmax ([1]; Wistar, plasma, ip, 3 mg/kg): 441 ± 73 ng/mL | Tmax ([1]; Wistar, plasma, ip, 3 mg/kg, 3 mg/kg i.p.): 4.8 min | Tmax ([1]; Wistar, plasma, ip, 3 mg/kg, 3 mg/kg i.p., first sampling time): 5 min | AUC0–∞ ([1]; brain, 3 mg/kg i.p.): 350 ± 40 (ng·h/g) | Antinociceptive efficacy, average of the pain models (male Wistar rats [2]): 75% | intestinal transit inhibition (male Wistar rats [3]; 2.5 mg/kg i.p.): did not significantly inhibit | intestinal transit inhibition (male Wistar rats [3]; 5 mg/kg i.p.): did not significantly inhibit | intestinal transit inhibition (male Wistar rats [3]; 10 mg/kg i.p.): 19% | intestinal transit inhibition (male Wistar rats [3]; 20 mg/kg i.p.): 59% | emetic response (retching and vomiting, words) ([4]; 0.5 mg/kg i.p.): did not induce any emetic response | nausea-like global score ([4]; 0.5 mg/kg i.p.): ~2 | emetic response (retching and vomiting, words) ([4]; 1 mg/kg i.p.): did not induce any emetic response | nausea-like global score ([4]; 1 mg/kg i.p.): ~4 | AUC(0-inf) ([5]; ferret, plasma, ip, 1 mg/kg): 2460 ± 625 ng·h/mL | Cmax ([5]; ferret, plasma, ip, 1 mg/kg): 620 ± 98 ng/mL | AUC in ferrets at 1 mg/kg relative to rats at 3 mg/kg ([5]; higher in ferrets): 18 fold | cAMP lgτ (operational efficacy, G-protein pathway) (human MOR [6]): 1.58 | selectivity against target panel [7]: selective | Ki (human S1R): 118 nM | potency relative to morphine, MIA (male Wistar rats [8]; more potent than morphine): 2 fold | maximal effect, MIA mechanical allodynia (male Wistar rats [8]): ≥ 95% | potency relative to morphine, SNI (male Wistar rats [9]; more potent than morphine): 8 fold | potency relative to oxycodone, SNI (male Wistar rats [9]; more potent than oxycodone): 3 fold | maximal effect, SNI mechanical allodynia (male Wistar rats [9]): 91.2 ± 5.9% | effect on β-arrestin-2 recruitment (human MOR [10]): no effect | potency relative to morphine, paw pressure (male Wistar rats [11]; more potent than morphine): ~4 fold and 3 fold | maximal efficacy, paw pressure (male Wistar rats [11]): ≥ 80% | potency relative to morphine, carrageenan (male Wistar rats [12]; more potent than morphine): 2 fold | maximal effect, carrageenan mechanical allodynia (male Wistar rats [12]): ≥ 80% | receptor occupancy at 3 mg/kg (MOR): 50% | Plasma concentration ([13]; 0.5 mg/kg s.c. b.i.d., Day 28, 35–40 min after administration): 82 ± 3.2 ng/mL | Plasma concentration ([13]; 0.5 mg/kg s.c., Day 1, 35–40 min after administration): 47.3 ± 3.8 ng/mL | Plasma concentration ([13]; 1.5 mg/kg s.c. b.i.d., Day 28, 35–40 min after administration): 283.7 ± 10.4 ng/mL | Plasma concentration ([13]; 1.5 mg/kg s.c., Day 1, 35–40 min after administration): 174.9 ± 7.4 ng/mL | Plasma concentration ([13]; 3 mg/kg s.c. b.i.d., Day 28, 35–40 min after administration): 550.6 ± 33.8 ng/mL | Plasma concentration ([13]; 3 mg/kg s.c., Day 1, 35–40 min after administration): 361 ± 24.7 ng/mL | potency relative to morphine, tail flick (male Wistar rats [14]; more potent than morphine): ~4 fold | maximal effect, tail flick (male Wistar rats [14]): ≥ 95% | minute volume (MV) inhibition (male Wistar rats [15]; 1.25 mg/kg i.p.): did not significantly change MV | minute volume (MV) inhibition (male Wistar rats [15]; 5 mg/kg i.p.): did not significantly change MV | minute volume (MV) inhibition (male Wistar rats [15]; 10 mg/kg i.p.): ~30% | minute volume (MV) inhibition (male Wistar rats [15]; 20 mg/kg i.p.): ~30% | Ki (human MOR [16]): 64 nM

COc1ccc2c(c1)[C@]13CCCC[C@@H]1[C@H](C2)N(C)CC3 [dextromethorphan, Dextromethorphan, reference compound]
Ki without DPH/Ki with DPH (S1R (σ1R)): 9.0

CN1CC[C@]23c4c5ccc(O)c4O[C@H]2[C@@H](O)C=C[C@H]3[C@H]1C5 [morphine, Morphine, reference compound]
nausea-like global score ([4]; 0.5 mg/kg s.c.): ~12 | retches ([4]; 0.5 mg/kg s.c., 4 h period): 2.17 ± 0.60 | vomits ([4]; 0.5 mg/kg s.c., 4 h period): 1.17 ± 0.65 | effect on [3H]-(+)-pentazocine specific binding in rat cortex and striatum (S1R): neither morphine nor oxycodone had a significant effect | maximal effect, MIA mechanical allodynia (male Wistar rats [8]): ≥ 95% | maximal effect, SNI mechanical allodynia (male Wistar rats [9]): 82.2 ± 11.1% | maximal efficacy, paw pressure (male Wistar rats [11]): ≥ 80% | maximal effect, carrageenan mechanical allodynia (male Wistar rats [12]): ≥ 80% | maximal effect, tail flick (male Wistar rats [14]): ≥ 95%

COc1ccc2c3c1O[C@H]1C(=O)CC[C@@]4(O)[C@@H](C2)N(C)CC[C@]314 [oxycodone, reference compound]
intestinal transit inhibition (male Wistar rats [3]; 2.5 mg/kg i.p.): no effect | intestinal transit inhibition (male Wistar rats [3]; 5 mg/kg i.p.): 72% | intestinal transit inhibition (male Wistar rats [3]; 10 mg/kg i.p.): 93% | maximal effect, MIA mechanical allodynia (male Wistar rats [8]): ≥ 95% | maximal effect, SNI mechanical allodynia (male Wistar rats [9]): 74.9 ± 7.5% | β-Arrestin lgτ (human MOR [10]): −0.28 | maximal efficacy, paw pressure (male Wistar rats [11]): ≥ 80% | maximal effect, carrageenan mechanical allodynia (male Wistar rats [12]): ≥ 80% | maximal effect, tail flick (male Wistar rats [14]): ≥ 95% | minute volume (MV) inhibition (male Wistar rats [15]; 1.25 mg/kg i.p.): did not significantly modify MV | minute volume (MV) inhibition (male Wistar rats [15]; 5 mg/kg i.p.): 30% | minute volume (MV) inhibition (male Wistar rats [15]; 10 mg/kg i.p.): 50%
